{"source": "ChEMBL document CHEMBL1156792", "about": "“Application of the dipeptidyl peptidase IV (DPPIV/CD26) based prodrug approach to different amine-containing drugs” (J Med Chem, 2010)", "key": {"[1]": {"tested_on": "Human immunodeficiency virus 1", "assay": "Antiviral activity against HIV1 3B infected in human CEM cells assessed as inhibition of virus-induced cytopathicity", "type": "functional, organism-based", "details": "Human immunodeficiency virus 1, 3B, CCRF-CEM", "how_it_was_run": "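CEM cells (~4.5 × 10⁵/mL) were infected with HIV-1 IIIB at 100 CCID₅₀/mL and exposed to compound dilutions (final 0.62–2000 μM) at 37 °C. Giant cell formation was scored microscopically after 4–5 days. EC₅₀ is the concentration preventing syncytium formation by 50%.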"}, "[2]": {"assay": "Solubility in water", "type": "physicochemical", "how_it_was_run": "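Excess solid was suspended in deionized water, sonicated 10 min at room temperature, equilibrated overnight at room temperature and centrifuged. Supernatant was diluted into a five-point standard curve range. Concentration came from HPLC peak area against a DMSO-dissolved standard of known concentration.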"}, "Serum [3]": {"tested_on": "Serum", "assay": "Stability in 20 % bovine serum assessed as 6-aminoquinoline formation after 2 hrs", "type": "ADME, cell-free, Bos taurus", "details": "cattle", "how_it_was_run": "(§1)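 Prodrug (50 μM) in PBS with 0.1% DMSO was incubated at 37 °C with purified CD26 (1.5 mU) or 20% human or bovine serum in PBS. Samples taken at time points were quenched in cold methanol on ice, centrifuged at 4 °C and analyzed by RP-8 HPLC. Buffer A was 50 mM NaH₂PO₄ with 5 mM heptanesulfonic acid, pH 3.2; buffer B was acetonitrile.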"}, "Serum [4]": {"tested_on": "Serum", "assay": "Stability in 20 % human serum assessed as 6-aminoquinoline formation after 2 hrs", "type": "ADME, cell-free", "how_it_was_run": "as §1"}, "CCRF-CEM": {"tested_on": "CCRF-CEM", "assay": "Cytotoxicity against human CEM cells assessed as inhibition of cell proliferation after 48 hrs", "type": "functional, cell-based"}, "L1210": {"tested_on": "L1210", "assay": "Cytotoxicity against mouse L1210 cells assessed as inhibition of cell proliferation after 48 hrs", "type": "functional, cell-based", "details": "L1210, 48 h", "how_it_was_run": "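L1210 cells were seeded at (5–7.5) × 10⁴ cells/well in 200 μL wells with compound. Cell number was counted by Coulter counter after 48 h. IC₅₀ is the concentration inhibiting proliferation by 50%.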"}, "HeLa": {"tested_on": "HeLa", "assay": "Cytotoxicity against human HeLa cells assessed as inhibition of cell proliferation after 48 hrs", "type": "functional, cell-based"}, "Serum [5]": {"tested_on": "Serum", "assay": "Stability in 20 % bovine serum assessed as 6-aminoquinoline formation within 4 hrs", "type": "ADME, cell-free, Bos taurus", "details": "cattle", "how_it_was_run": "as §1"}, "Serum [6]": {"tested_on": "Serum", "assay": "Stability in 20 % human serum assessed as 6-aminoquinoline formation within 4 hrs", "type": "ADME, cell-free", "how_it_was_run": "as §1"}, "[7]": {"assay": "Stability assessed as 6-aminoquinoline formation in human recombinant CD26 measured within 4 hrs", "type": "ADME", "how_it_was_run": "as §1"}, "Human alphaherpesvirus 1 [8]": {"tested_on": "Human alphaherpesvirus 1", "assay": "Antiviral activity against HSV1 KOS infected in HEL cells assessed as inhibition of virus-induced cytopathicity in presence of vildagliptin", "type": "functional, organism-based", "details": "Human alphaherpesvirus 1, KOS", "how_it_was_run": "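HEL cells were infected with HSV-1 (KOS) at 100 CCID₅₀/mL with compound. The CD26 inhibitor vildagliptin (20 μM) was added once at the start of infection.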"}, "Vaccinia virus [9]": {"tested_on": "Vaccinia virus", "assay": "Antiviral activity against Vaccinia virus Lederle infected in HEL cells assessed as inhibition of virus-induced cytopathicity in presence of vildagliptin", "type": "functional, organism-based", "details": "Orthopoxvirus vaccinia"}, "Human alphaherpesvirus 1 [10]": {"tested_on": "Human alphaherpesvirus 1", "assay": "Antiviral activity against HSV1 KOS infected in HEL cells assessed as inhibition of virus-induced cytopathicity", "type": "functional, organism-based", "details": "Human alphaherpesvirus 1, KOS", "how_it_was_run": "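HEL cell cultures in 96-well plates were infected with HSV-1 (KOS) at 100 CCID₅₀/mL in the presence or absence of compound.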"}, "Vaccinia virus [11]": {"tested_on": "Vaccinia virus", "assay": "Antiviral activity against Vaccinia virus Lederle infected in HEL cells assessed as inhibition of virus-induced cytopathicity", "type": "functional, organism-based", "details": "Orthopoxvirus vaccinia"}, "Dipeptidyl peptidase 4": {"molecular_target": "Dipeptidyl peptidase 4 (Homo sapiens, UniProt P27487)", "sequence (P27487 whole entry)": "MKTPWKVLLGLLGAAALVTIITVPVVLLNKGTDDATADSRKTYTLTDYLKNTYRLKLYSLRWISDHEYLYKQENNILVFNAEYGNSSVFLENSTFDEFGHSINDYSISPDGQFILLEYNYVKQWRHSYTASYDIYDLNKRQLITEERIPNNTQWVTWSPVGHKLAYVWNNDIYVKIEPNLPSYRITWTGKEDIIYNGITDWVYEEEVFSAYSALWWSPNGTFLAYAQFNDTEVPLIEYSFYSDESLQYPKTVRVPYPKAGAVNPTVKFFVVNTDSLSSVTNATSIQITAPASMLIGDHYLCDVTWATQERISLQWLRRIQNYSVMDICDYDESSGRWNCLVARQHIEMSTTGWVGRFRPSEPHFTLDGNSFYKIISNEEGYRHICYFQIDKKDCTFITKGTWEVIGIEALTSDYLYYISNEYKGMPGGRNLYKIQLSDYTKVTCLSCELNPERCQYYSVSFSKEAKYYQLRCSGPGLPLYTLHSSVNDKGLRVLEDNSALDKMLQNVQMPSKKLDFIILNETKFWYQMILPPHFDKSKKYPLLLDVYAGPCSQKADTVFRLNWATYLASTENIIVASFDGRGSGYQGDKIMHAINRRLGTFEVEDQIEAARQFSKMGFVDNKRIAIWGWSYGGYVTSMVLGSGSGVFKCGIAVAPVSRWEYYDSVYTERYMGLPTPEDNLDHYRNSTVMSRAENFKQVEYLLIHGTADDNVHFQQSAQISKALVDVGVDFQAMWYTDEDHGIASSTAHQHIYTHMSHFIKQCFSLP", "assay": "Inhibition of human DPP4 from human Caco-2 cells", "type": "cell-based"}}, "note": "Peptide text beside a SMILES is read from it. * marks the point of attachment. X2 = OC[C@H]1O[C@@H](n2cnc3c(N*)ncnc32)[C@@H](O)[C@@H]1O; X1 = O=c1nc(N*)ccn1[C@@H]1O[C@H](CO)[C@@H](O)[C@@H]1O", "data": [{"molecule": "CC(C)(C)[Si](C)(C)OC[C@H]1O[C@@H](n2ccc(N)nc2=O)[C@@H](O)[C@@H]1O[Si](C)(C)C(C)(C)C", "values": [{"measurement": "EC50", "setting": "[1]", "result": 70, "unit": "nM"}]}, {"molecule": "CC(C)[C@H](N)C(=O)N1CCC[C@H]1C(=O)Nc1ccc2ncccc2c1", "values": [{"measurement": "solubility", "setting": "[2]", "result": 33.2, "unit": "mg/mL"}]}, {"molecule": "N[C@@H](CC(=O)O)C(=O)N1CCC[C@H]1C(=O)Nc1ccc2ncccc2c1", "values": [{"measurement": "solubility", "setting": "[2]", "result": 47.8, "unit": "mg/mL"}]}, {"molecule": "Cc1cn([C@@H]2O[C@H](CO[Si](C)(C)C(C)(C)C)[C@@]3(OS(=O)(=O)C=C3N)[C@H]2O[Si](C)(C)C(C)(C)C)c(=O)nc1NC(=O)[C@@H]1CCCN1C(=O)[C@@H](NC(=O)[C@@H]1CCCN1C(=O)[C@@H](N)C(C)C)C(C)C", "values": [{"measurement": "Activity", "setting": "Serum [3]", "result": 40, "unit": "%"}, {"measurement": "Activity", "setting": "Serum [4]", "result": 20, "unit": "%"}]}, {"molecule": "Nc1ccc2ncccc2c1", "values": [{"measurement": "solubility", "setting": "[2]", "result": 7.01, "unit": "mg/mL"}]}, {"molecule": "CC(C)[C@H](N)C(=O)N[C@@H](C)C(=O)N[C@H](C(=O)N1CCC[C@H]1C(=O)Nc1ccn([C@@H]2O[C@H](CO)[C@@H](O)[C@@H]2O)c(=O)n1)C(C)C", "note": "(H-VAVP-X1)", "values": [{"measurement": "IC50", "setting": "CCRF-CEM", "result": 50, "unit": "nM"}, {"measurement": "IC50", "setting": "L1210", "result": 82, "unit": "nM"}, {"measurement": "IC50", "setting": "HeLa", "result": 560, "unit": "nM"}]}, {"molecule": "CC(C)[C@H](N)C(=O)N1CCC[C@H]1C(=O)N[C@H](C(=O)N1CCC[C@H]1C(=O)Nc1ccn([C@@H]2O[C@H](CO)[C@@H](O)[C@@H]2O)c(=O)n1)C(C)C", "note": "(H-VPVP-X1)", "values": [{"measurement": "IC50", "setting": "CCRF-CEM", "result": 57, "unit": "nM"}, {"measurement": "Activity", "setting": "Serum [5]", "result": 80, "unit": "%"}, {"measurement": "IC50", "setting": "L1210", "result": 100, "unit": "nM"}, {"measurement": "IC50", "setting": "HeLa", "result": 630, "unit": "nM"}, {"measurement": "Activity", "setting": "Serum [6]", "result": 80, "unit": "%"}, {"measurement": "Activity", "setting": "[7]", "result": 80, "unit": "%"}]}, {"molecule": "CC(C)[C@H](N)C(=O)N1CCC[C@H]1C(=O)N[C@H](C(=O)N1CCC[C@H]1C(=O)Nc1ncnc2c1ncn2[C@@H]1O[C@H](CO)[C@@H](O)[C@@H]1O)C(C)C", "note": "(H-VPVP-X2)", "values": [{"measurement": "EC50", "setting": "Human alphaherpesvirus 1 [8]", "result": 238000, "unit": "nM"}, {"measurement": "EC50", "setting": "Vaccinia virus [9]", "result": 135000, "unit": "nM"}, {"measurement": "EC50", "setting": "Human alphaherpesvirus 1 [10]", "result": 54000, "unit": "nM"}, {"measurement": "solubility", "setting": "[2]", "result": 34.7, "unit": "mg/mL"}, {"measurement": "EC50", "setting": "Vaccinia virus [11]", "result": 16000, "unit": "nM"}]}, {"molecule": "Nc1ccn([C@@H]2O[C@H](CO)[C@@H](O)[C@@H]2O)c(=O)n1", "note": "[CYTARABINE]", "values": [{"measurement": "IC50", "setting": "HeLa", "result": 260, "unit": "nM"}]}, {"molecule": "Nc1ncnc2c1ncn2[C@@H]1O[C@H](CO)[C@@H](O)[C@@H]1O", "note": "[VIDARABINE]", "values": [{"measurement": "EC50", "setting": "Human alphaherpesvirus 1 [8]", "result": 42000, "unit": "nM"}, {"measurement": "EC50", "setting": "Vaccinia virus [9]", "result": 10000, "unit": "nM"}, {"measurement": "EC50", "setting": "Human alphaherpesvirus 1 [10]", "result": 35000, "unit": "nM"}, {"measurement": "IC50", "setting": "Dipeptidyl peptidase 4", "result": 62, "unit": "nM"}, {"measurement": "EC50", "setting": "Vaccinia virus [11]", "result": 8300, "unit": "nM"}]}]}
